# PG9 binder – binders of HIV-1 gp120 antibody PG9, primary screen, biochemical, TR-FRET. TR-FRET gp120-PG9 antibody binding. HIV-1 gp120 / PG9 antibody interaction. AID 624416, 2012. actives 0.43% (n = 360,000). inhibition, % at 6.7 µM; in the data active means inhibition above about 8.5%
# NR2E3 ag-1 – inhibitors of NR2E3-RetCOR corepressor binding, primary screen, NR2E3 agonist project, biochemical, TR-FRET, GST-NR2E3, biotin-RetCOR | actives 0.12% (n = 320,000) | AID 2300, 2010 | 1536-well | Photoreceptor-specific nuclear receptor (Homo sapiens), Q9Y5X4 | inhibition of corepressor binding, % at 4.78 µM;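 active means percent inhibition above the cutoff of mean plus 3 SD of all tested compounds, set per screening campaign, cut at about 20% in these data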;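 further: 0% = DMSO wells and 100% = biotin wells as full block of FRET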
# Target sequence (Q9Y5X4 whole entry, looked up): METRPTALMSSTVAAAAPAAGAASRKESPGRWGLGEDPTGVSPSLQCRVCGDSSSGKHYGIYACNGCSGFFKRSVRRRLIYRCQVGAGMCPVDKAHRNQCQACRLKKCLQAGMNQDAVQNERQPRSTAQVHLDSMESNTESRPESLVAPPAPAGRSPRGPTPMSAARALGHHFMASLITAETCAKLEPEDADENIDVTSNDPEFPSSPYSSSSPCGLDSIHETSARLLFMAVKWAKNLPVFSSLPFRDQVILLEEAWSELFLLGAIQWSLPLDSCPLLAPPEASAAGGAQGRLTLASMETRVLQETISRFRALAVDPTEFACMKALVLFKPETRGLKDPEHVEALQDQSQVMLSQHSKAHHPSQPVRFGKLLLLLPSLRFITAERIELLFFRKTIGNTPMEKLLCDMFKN
#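 System: GST-tagged NR2E3 plus biotinylated RetCOR corepressor; Amount: 1.35 nM GST-tagged NR2E3 final; Dosing: single nominal compound dose of 4.8 µM; Schedule: 5 h incubation at 4 °C; Technique: TR-FRET with europium anti-GST and streptavidin-D2, 340 nm excitation; Controls: biotin wells as high control, 0.6% DMSO wells as low control.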
# NR1D1 modulator – modulators of Rev-erb alpha DNA binding, primary screen, biochemical, FITC-DNA, fluorescence polarization, uHTS; Nuclear receptor subfamily 1 group D member 1 (Homo sapiens), P20393; Rev-erbα–FITC-DNA binding, 90 min; activity, % at 10 µM; actives 0.79% (n = 370,000); AID 1259318, 2017;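 active means activity above about 14%, limit read from the data; passing the limit was not always enough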;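 further: 0% = DMSO wells with 35 nM protein and 100% = DMSO wells with 750 nM protein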
# NR2E3 ag-2 – NR2E3 agonists in two-hybrid cells, primary screen, cell-based, luminescence, CHO-S, Gal4-NCOR/VP16-NR2E3; Photoreceptor-specific nuclear receptor (Homo sapiens), Q9Y5X4; luciferase; inhibition of corepressor binding, % at 3.98 µM; actives 0.35% (n = 360,000); AID 602229, 2012;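 active means inhibition above the mean of all tested compounds plus 3 SD, cut at about 70% in these data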;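 further: 0% = DMSO with NR2E3 transfected cells and 100% = cells lacking NR2E3 construct; higher means lower luciferase signal from less NR2E3 corepressor binding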
# VLA-4 inh – inhibition in human VLA-4 binding assay, primary screen, VLA-4 allosteric modulator project, MLPCN library, flow cytometry, VLA-4 expressing cells; Integrin alpha-4 (Homo sapiens), P13612; ligand binding flow cytometry; inhibition, % (about 7 µM as worked out from the volumes in the protocol); actives 0.2% (n = 330,000); in the data active means inhibition above about 50%
# VLA-4 allo CP – retest of VLA-4 allosteric modulators, confirmation, cell-based, cherry-picked plates, U937, HUTS-21 LIBS antibody; shares compounds with VLA-4 inh; U937 cells, HUTS-21 LIBS mAb binding, flow cytometry; LDV ligand present at threefold Kd; inhibition, % at 6.7 µM; actives 2% (n = 1,300); AID 2813, 2010; in the data active means inhibition above about 40%;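 further: 0% = ligand without compound and 100% = no ligand background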
# * = called active by the depositor; . = no result given. Most compounds without a hit are left out; they make up all but 1.6% or so of the library.
SMILES,PG9 binder,NR2E3 ag-1,NR1D1 modulator,NR2E3 ag-2,VLA-4 inh,VLA-4 allo CP
CC(=O)[C@@]1(O)CCC2C3C=C(Cl)C4=CC(=O)[C@@H]5C[C@H]5[C@]4(C)C3CC[C@@]21C (some centres undefined),.,.,-1,.,.,.
CCOC(=O)c1c(C)[nH]c(C(=O)COC(=O)c2cccnc2Cl)c1C,-1,.,-8,3,-12,.
CN(C(=O)CSc1nnnn1-c1ccc(O)cc1)C1CCCCC1,-1,.,3,2,-7,.
N#Cc1ccccc1N1CCN(S(=O)(=O)c2ccc3c(c2)CCC(=O)N3)CC1,.,.,1,.,.,.
Cc1ccc(NS(=O)(=O)c2ccc3c(c2)NC(=O)CCS3)cc1F,2,0,-3,-29,-4,.
COC(=O)[C@]1(Cc2ccccc2)N[C@H](CN(C)C(=O)Nc2ccc(OC)cc2)[C@@H]2C(=O)N(Cc3ccccc3)C(=O)[C@@H]21,-1,.,-3,-21,-2,5
CSc1nc(N)c2c(C)c(C)sc2n1,1,1,-1,-2,6,.
c1ccc(-c2sc3ccccc3c2-c2ccc(OCCN3CCCCC3)cc2)cc1,-1,.,-2,10,17,-8
C[C@H]1COC(=O)[C@H](Cc2ccc(F)cc2)C/C=C\C[C@H](CC(=O)N(CCO)Cc2ccccc2)C(=O)N1,0,.,-2,-7,113*,6
CCCCCc1ccc(NC(=O)O[C@@H]2CC[C@@]34CCCN3C(=O)CCC[C@H]4C2)cc1,.,.,0,.,.,.
C[C@@H]1COc2cccc(N3CCCCC3)c2S(=O)(=O)N1,1,.,7,.,.,.
O=C(c1ccc2nc(N3CCCCC3)sc2c1)N1CCN(c2ccccn2)CC1,0,0,-4,-55,49,8
CC(CCc1ccccc1)NC(=O)c1ccc2nc(N3CCOCC3)sc2c1 (centres undefined),1,-1,-5,6,9,.
CCOc1cc(/C=C2\C(=N)N3N=C(S(C)(=O)=O)SC3=NC2=O)ccc1OCCOc1cccc(OC)c1,1,3,-4,-13,43,-13
COc1ccc(N(CC(=O)Nc2cc(C)ccc2C)S(=O)(=O)c2c(C)[nH]c(=O)[nH]c2=O)cc1,-1,2,7,-13,-4,-1
CCC(Sc1ccccn1)C(=O)Nc1cccc([N+](=O)[O-])c1 (centres undefined),-2,-2,-2,20,1,.
Cn1nnnc1Sc1ncnc2scc(-c3ccc(C(F)(F)F)cc3)c12,0,3,8,17,7,.
COc1ccc(C=Nn2c(-c3n[nH]c4c3CCC4)n[nH]c2=S)cc1OCc1ccccc1,.,.,1,.,.,.
COc1cccc(-n2c(Cc3cc(=O)[nH]c(=O)[nH]3)nnc2SCC(=O)N2CCCCCC2)c1,1,7,-3,-12,-5,9
COc1ccc(CNC(=O)Nc2cccs2)cc1OC,-1,-2,-1,8,-9,.
N#C/C(=C\c1ccc(N2CCOCC2)o1)C(=O)NCCc1ccccc1,-13,2,7,1,-4,.
COc1ccc(S(=O)(=O)N2CCOCC2)cc1NC(=O)COC(=O)C1COc2ccccc2O1 (centres undefined),1,5,0,-91,42,0
O=C(Nc1ccccc1)Nc1nc2ncccn2c1-c1ccc(F)cc1,.,.,4,.,.,.
CCC1=NN(C(=O)Cc2ccc([N+](=O)[O-])cc2)C(O)(C(C)(C)C)C1 (centres undefined),1,4,4,9,58*,-6
COC(=O)c1ccc(-n2c(C)cc(C(=O)CSc3ccc(NC(C)=O)cc3)c2C)cc1,-3,0,1,-2,40,-4
Cc1ccc2c(c1)-c1c(cnn1CC(=O)NCCc1ccc(Cl)cc1)CO2,.,.,-4,.,.,.

# Bioassay records as filed in PubChem.
